Bioassay records (PubChem)
A selection: hits, their analogues and other compounds. The true share with any hit is near 3.7%.
Kir21 block – inhibitors of mouse Kir2.1 inward-rectifier potassium channel; Inward rectifier potassium channel 2 (Mus musculus), P35561; hit rate 0.85% among 310,000; AID 1672, 2009; HEK293-Kir2.1, FluxOR thallium flux fluorescence; stronger effect = lower value; B-score at 10 µM;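 active means fluorescence ratio B-score at or below minus 3 SD of library scores, with starting-brightness B-score within 2 SD, cut at about -4.2 in these data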;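 further: channel flux triggered by added potassium and thallium sulfate stimulus; B-score of peak minus minimum fluorescence over baseline after thallium stimulus; more negative B-score means stronger Kir2.1 block with less thallium influx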
KCNK3 block – human KCNK3 channel inhibitors, primary screen, CHO cells, FluxOR thallium flux, B-score; FluxOR fluorescence; stronger effect = lower value; Potassium channel subfamily K member 3 (Homo sapiens), O14649; hit rate 0.84% among 340,000; B-score at 10 µM;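 active means B-score under library mean minus 4 SD, starting fluorescence ratio at most library mean plus 5 SD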;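 further: more negative B-score means stronger inhibition of thallium flux through KCNK3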
KCNQ1 pot – potentiators or activators of KCNQ1 channel, primary screen, cell-based, thallium flux, high-throughput; B-score at 10 µM; hit rate 0.35% among 310,000; Potassium voltage-gated channel subfamily KQT member 1 (Homo sapiens), P51787; CHO-K1 KCNQ1, thallium flux FluxOR fluorescence; stronger effect = higher value;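 active means fluorescence ratio B-score, a plate-corrected score, at least three library SD, with initial intensity B-score within 5 SD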
Target sequence (P51787 whole entry, looked up): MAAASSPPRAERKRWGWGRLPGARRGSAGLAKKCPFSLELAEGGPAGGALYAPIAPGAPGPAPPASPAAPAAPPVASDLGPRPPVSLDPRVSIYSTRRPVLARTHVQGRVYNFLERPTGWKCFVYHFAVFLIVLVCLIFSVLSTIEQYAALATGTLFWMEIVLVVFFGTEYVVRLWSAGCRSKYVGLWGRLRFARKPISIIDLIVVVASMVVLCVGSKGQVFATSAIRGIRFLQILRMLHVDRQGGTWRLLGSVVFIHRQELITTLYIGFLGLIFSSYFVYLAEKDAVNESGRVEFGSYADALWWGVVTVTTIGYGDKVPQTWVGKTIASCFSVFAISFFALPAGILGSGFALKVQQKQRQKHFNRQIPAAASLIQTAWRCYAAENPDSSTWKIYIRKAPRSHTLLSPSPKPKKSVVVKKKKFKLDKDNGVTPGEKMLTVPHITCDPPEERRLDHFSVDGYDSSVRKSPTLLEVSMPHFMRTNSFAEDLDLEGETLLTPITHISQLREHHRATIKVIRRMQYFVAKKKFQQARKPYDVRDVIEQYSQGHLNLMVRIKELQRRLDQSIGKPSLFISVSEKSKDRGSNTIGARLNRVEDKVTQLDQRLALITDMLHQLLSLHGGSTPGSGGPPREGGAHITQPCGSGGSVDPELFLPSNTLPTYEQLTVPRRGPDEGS
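Assay system: CHO-K1 cells stably expressing KCNQ1; Medium: assay buffer with matched DMSO; Also added: K+/Tl+ depolarizing stimulus; Dosing: single dose; Timing: dye 90 min, compound 20 min, room temperature; Measured by: kinetic FluxOR thallium fluorescence, 10-s 1-Hz baseline, 110-s post-stimulus read; Read-out: peak-minus-minimum fluorescence over initial fluorescence, negative-control normalized, B-scored.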
hERG rescue – hERG rescue from dofetilide block, primary screen, cell-based, CHO-hERG, FluxOR thallium flux, dofetilide IC70; Voltage-gated inwardly rectifying potassium channel KCNH2 (Homo sapiens), Q12809; dofetilide IC70 present; activation (rescue from dofetilide block), less the hit threshold, % at 10 µM; hit rate 0.51% among 310,000; AID 1511, 2009;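 active means activation above the mean of controls blocked by dofetilide plus 5 SD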;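 further: thallium influx through hERG after potassium depolarization seen as dye fluorescence rise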
KCNK9 block – KCNK9 potassium channel inhibitors, primary screen, HEK293 cells, thallium flux; Potassium channel subfamily K member 9 (Homo sapiens), Q9NPC2; FluxOR thallium flux fluorescence; stronger effect = lower value; B-score at 10 µM; hit rate 1.2% among 310,000;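 active means ratio B-score over 3 SD below the library mean, with starting fluorescence within 5 SD of its mean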;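 further: negative B-score means less thallium flux so channel inhibition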
KCNQ1 inh – inhibitors of human KCNQ1 channel, primary screen, cell-based, thallium flux, high-throughput | Potassium voltage-gated channel subfamily KQT member 1 (Homo sapiens), P51787 | CHO-K1 KCNQ1, FluxOR thallium flux fluorescence; stronger effect = higher value | B-score at 10 µM | hit rate 1.3% among 310,000 | AID 2642, 2010;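 active means compounds whose thallium flux B-score, printed positive for inhibition, exceeds three library SD while starting fluorescence stays within three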;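 further: channel opened by potassium depolarization with thallium stimulus after 20 min compound exposure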
The depositor's hits bear a star; i = inactive; . = not tested or not shown.

SMILES | Kir21 block | KCNK3 block | KCNQ1 pot | hERG rescue | KCNK9 block | KCNQ1 inh
CN1CCS/C1=C\C=C1/SC(=S)N(CC(=O)O)C1=O | -12 | i | i | -30 | i | 11*
COc1ccc(OC)c(S(=O)(=O)Nc2ccc(O)c3ccccc23)c1 | 1.2 | i | i | 11* | i | i
Cc1ccccc1NC(=S)NNC(=O)c1csc2c1CCC(C)C2 (stereo unspecified) | 2.2 | i | 10* | -8 | i | i
Cc1n[nH]c(=O)c2c(NC(=O)CSc3nn(-c4ccc(F)cc4)c(=S)s3)oc(C)c12 | 0.41 | i | i | -16 | i | 6*
CCOC(=O)c1ccc(Nc2nc(N)c3cc(OC)c(OC)cc3n2)cc1 | -0.31 | i | i | -4 | i | i
CCOC(=O)c1sc(N(Cc2ccccc2)C(=O)CCl)nc1C | -0.53 | i | i | -14 | i | i
O=S(=O)(c1ccc(Cl)nc1)N1CCN(Cc2ccc3c(c2)OCO3)CC1 | 0.12 | i | i | -8 | i | i
COc1ccccc1C(CNC(=O)C(C)Oc1ccc(Br)cc1)N1CCCC1 (stereo unspecified) | -5.8* | i | i | -8 | i | i
COC(=O)c1cccnc1-n1c(=O)c2cccnc2n(Cc2cccc(OC)c2)c1=O | -1.2 | i | i | -10 | i | i
O=C/C(=C\Nc1ccccn1)c1nc2ccccc2o1 | -1.2 | i | i | -12 | i | i
COc1ccccc1/C=C(/C(=O)OCC(=O)NCc1ccccc1)c1ccccc1 | 0.13 | i | i | -12 | -8* | 7*
CCCC(=O)n1nc(-c2ccc(C)cc2)nc1NCc1ccco1 | 0.02 | i | 10* | -13 | i | i
CCCc1c(C)nc(N2CCN(c3cccc(OC)c3)CC2)[nH]c1=O | 0.29 | i | i | 5.9* | i | i
Cc1c(Cc2ccccc2)c(=O)oc2c(C)c(OCC(=O)N[C@@H](Cc3ccccc3)C(=O)O)ccc12 | 1.5 | i | i | -16 | i | i
Nc1nc2c(s1)CCc1c-2cnn1-c1ccccc1 | -4.5* | i | i | 2 | i | i
CCOc1ccccc1NC(=O)CSc1nccn1-c1ccccc1 | -7* | i | i | -15 | i | i
CN(c1cccc(Cl)c1)S(=O)(=O)c1cccc(C(=O)NCc2ccncc2)c1 | . | i | . | . | . | .
CN(C)CCCNc1nc2sc3c(c2c(=O)n1CCc1ccccc1)CCCCC3 | -5.4* | i | i | -14 | i | i
CCN(CCC(=O)Nc1ccc(Br)c(C)c1)Cc1ccccc1 | -5.7* | i | i | -8 | i | 8*
NC(=O)c1cc([N+](=O)[O-])ccc1Nc1ccccc1 | . | i | . | . | . | .
CC(=O)NCCC(Cc1ccccc1)c1ccco1 (stereo unspecified) | -0.19 | i | i | -1 | i | i
O=C1c2ccccc2C(=O)N1C(CO)C(O)c1ccc([N+](=O)[O-])cc1 (stereo unspecified) | 1.7 | i | i | -1 | i | i
CN(C)CCN(C)Cc1ccccc1Sc1cccc2ccccc12 | -7.1* | i | i | -17 | i | i
CC(=O)c1ccc(NC(=S)Nc2cccc3ccccc23)cc1 | 0.4 | i | i | -5 | i | i
CCOC(=O)/C(=C/C=C/c1ccccc1)NC(=O)c1ccccc1 | -0.64 | i | i | -13 | -7.4* | i
SMILES | Kir21 block | KCNK3 block | KCNQ1 pot | hERG rescue | KCNK9 block | KCNQ1 inh
O=c1[nH]c(=O)n(C(c2ccccc2)(c2ccccc2)c2ccccc2)cc1N(CCO)CCO | . | i | . | . | . | .
CCOC(=O)c1cc(CC)sc1NC(=O)Cc1ccccc1 | 0.99 | i | i | -13 | -7.6* | i
Cc1ccc(-c2nc3ccccc3c(=O)n2O)cc1 | -0.06 | i | i | 7.7* | i | i
C=CCc1ccc(OCCOc2cccc3cccnc23)c(OC)c1 | -0.99 | i | i | -8 | i | i
O=C(O)CC(C(=O)O)c1ccc(OCCCCOc2ccc(C(CC(=O)O)C(=O)O)cc2)cc1 (stereo unspecified) | 1.1 | i | i | -9 | i | i
COc1ccc(COCC(O)CN(Cc2ccco2)Cc2ccccc2O)cc1 (stereo unspecified) | -6.7* | i | i | -12 | i | i
Cc1ccc(S(=O)(=O)C(C)C(=O)c2ccc3c(c2)OCCO3)cc1 (stereo unspecified) | -4.3* | i | i | -16 | i | i
COc1ccc(S(=O)(=O)N2CCCCCC2)cc1NC(=O)c1ccccc1 | -0.03 | i | i | -6 | i | i
Fc1cccc2sc(Nc3nnc(-c4ccco4)o3)nc12 | 0.26 | i | 21* | 13* | i | i
Cc1cccc(C)c1OCCCCN1CCCCC1 | -0.17 | i | i | -5 | i | i
CCN(CC(=O)Nc1ccccc1C(F)(F)F)C(=O)CN1C(=O)NC2(CCCC2)C1=O | 0.33 | i | i | -9 | i | i
CCc1cc2c(=O)c(-c3ccc4c(c3)OCCO4)coc2cc1OS(C)(=O)=O | -0.71 | i | i | -12 | i | 6*
CC(C)CN1C(=O)/C(=C/c2cccs2)NC1=S | 0.02 | i | 55* | 49* | i | i
COc1ccc(OC)c(NS(=O)(=O)c2cccc3cccnc23)c1 | -0.31 | i | i | -4 | i | i
O=C(Nc1ccc2c(c1)OCO2)C1CCCN1C(=O)Nc1ccccc1F (stereo unspecified) | 0.98 | i | i | 5.6* | i | i
O=C1NC(=O)/C(=C/c2cccc3ccccc23)S1 | 2.3 | i | i | -4 | i | 6*
C=CC[C@@H](CC(=O)OC(C)(C)C)C(=O)OC[C@@H]1CCCN1C(=O)[C@@H](CC=C)CC(=O)N(CCO)Cc1ccccc1 | . | i | . | . | . | .
CCc1ccc(NC(=O)c2cc3c(C)nc4ccccc4c3o2)cc1 | -0.38 | i | i | -12 | i | 6*
N=c1c2c(ncn1CCCO)Oc1c(ccc3ccccc13)C2c1ccccc1 (stereo unspecified) | -3.7 | i | i | -18 | i | i
